Source: ChEMBL document CHEMBL3392997, “Interconversion of Functional Activity by Minor Structural Alterations in Nonpeptide AT2 Receptor Ligands” (ACS Med Chem Lett, 2015)
pIC50, pKi: −log10 of the molar value. Activity calls are given as the source filed them. No cut-off for these calls is given here.

What was measured:
[1] = target: T1, Type-2 angiotensin II receptor (Homo sapiens) (UniProt P50052); assay: Agonist activity at AT2 receptor (unknown origin) expressed in NG108-15 cells assessed as induction of neurite outgrowth at 100 nM after 3 days by phase contrast microscopy; assay type: cell-based
T1 sequence (whole entry): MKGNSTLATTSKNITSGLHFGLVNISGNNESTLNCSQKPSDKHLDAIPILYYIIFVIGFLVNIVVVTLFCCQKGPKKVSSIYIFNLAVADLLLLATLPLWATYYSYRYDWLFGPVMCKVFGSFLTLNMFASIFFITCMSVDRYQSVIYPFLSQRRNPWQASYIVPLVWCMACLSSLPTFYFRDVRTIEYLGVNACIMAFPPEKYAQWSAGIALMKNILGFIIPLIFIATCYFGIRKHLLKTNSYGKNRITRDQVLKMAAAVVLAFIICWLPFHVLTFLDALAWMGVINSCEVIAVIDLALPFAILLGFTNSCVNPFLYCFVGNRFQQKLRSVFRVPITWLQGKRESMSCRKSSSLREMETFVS
Procedure, shortened: (§1)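 Undifferentiated NG108-15 cells were plated at 3.6×10^4 cells per 35 mm dish and cultured 3 days with agent alone, or with 10 μM PD 123,319 or 100 nM Ang II. Phase-contrast micrographs were taken. A cell with at least one neurite longer than its cell body scored positive, expressed as percent of total cells counted (at least 400). Two-way ANOVA.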

[2] = target: T1, Type-2 angiotensin II receptor (Homo sapiens); assay: Agonist activity at AT2 receptor (unknown origin) expressed in NG108-15 cells assessed as induction of neurite outgrowth at 10 nM after 3 days by phase contrast microscopy; assay type: cell-based; procedure, shortened: as §1
[3] = target: T1, Type-2 angiotensin II receptor (Homo sapiens); assay: Antagonist activity against AT2 receptor (unknown origin) expressed in NG108-15 cells assessed as reduction in angiotension-2-induced neurite outgrowth at 10 nM after 3 days by phase contrast microscopy; assay type: cell-based; procedure, shortened: as §1
[4] = target: T2, Type-1 angiotensin II receptor A (Rattus norvegicus, UniProt P25095); assay: Displacement of [125I]-Ang II from AT1 receptor in rat liver membranes after 2 hrs by gamma-counting method; assay type: cell membranes, Membrane
T2 sequence (P25095 whole entry): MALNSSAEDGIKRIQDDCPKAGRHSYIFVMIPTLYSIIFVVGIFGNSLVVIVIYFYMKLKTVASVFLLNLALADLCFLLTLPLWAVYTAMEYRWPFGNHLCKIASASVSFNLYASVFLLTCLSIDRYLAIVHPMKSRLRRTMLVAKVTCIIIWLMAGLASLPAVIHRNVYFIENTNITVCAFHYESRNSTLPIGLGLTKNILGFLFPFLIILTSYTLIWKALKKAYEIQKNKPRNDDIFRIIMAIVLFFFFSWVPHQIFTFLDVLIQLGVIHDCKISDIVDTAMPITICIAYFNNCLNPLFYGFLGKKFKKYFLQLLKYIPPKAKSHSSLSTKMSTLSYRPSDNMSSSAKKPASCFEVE

[5] = target: T1, Type-2 angiotensin II receptor (Homo sapiens); assay: Agonist activity at AT2 receptor (unknown origin) expressed in NG108-15 cells assessed as induction of neurite outgrowth at 10 nM after 3 days in presence of 10 uM AT2 receptor antagonist PD 123,319 by phase contrast microscopy; assay type: cell-based; procedure, shortened: as §1
[6] = Binding affinity to AT2 receptor (unknown origin)
[7] = target: T1, Type-2 angiotensin II receptor (Homo sapiens); details: NG108-15, 10 uM
[8] = target: T3, Type-1 angiotensin II receptor (Homo sapiens, UniProt P30556); assay: Displacement of [125I]-[Sar1,Leu8]angiotensin II from human AT1 receptor expressed in african green monkey COS7 cells; assay type: cell-based, COS-7
T3 sequence (P30556 whole entry): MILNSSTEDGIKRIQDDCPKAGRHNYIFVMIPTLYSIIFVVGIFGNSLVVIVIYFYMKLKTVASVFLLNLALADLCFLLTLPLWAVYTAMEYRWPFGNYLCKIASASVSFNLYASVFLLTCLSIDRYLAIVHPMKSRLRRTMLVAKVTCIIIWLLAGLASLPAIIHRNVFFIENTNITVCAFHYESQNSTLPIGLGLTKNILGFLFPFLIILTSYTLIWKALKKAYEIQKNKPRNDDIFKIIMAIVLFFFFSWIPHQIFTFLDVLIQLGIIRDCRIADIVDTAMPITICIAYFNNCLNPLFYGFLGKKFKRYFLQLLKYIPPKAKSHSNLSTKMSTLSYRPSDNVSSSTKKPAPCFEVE

SMILES | Activity [2] | Activity [5] | also measured
CCCCOC(=O)NS(=O)(=O)c1ccc(CC(C)C)cc1-c1cccc(Cn2ccnc2)c1 | inactive |  | Activity [1]: inactive; inhibition [3]: Active
CCCCOC(=O)NS(=O)(=O)c1sc(CC(C)C)cc1-c1ccc(Cn2ccnc2)cc1 [BULOXIBUTID] |  |  | pKi [4]: < 5.00
CCCCOC(=O)NS(=O)(=O)c1cc(CC(C)C)ccc1-c1cccc(Cn2ccnc2)c1 | Active | inactive | 
CCCCOC(=O)NS(=O)(=O)c1ccc(CCC)cc1-c1ccc(Cn2c(CC)nc3c(C)cc(C)nc32)cc1 |  |  | pIC50 [6]: 8.38
CCCCOC(=O)NS(=O)(=O)c1cc(CC(C)C)ccc1-c1ccc(Cn2ccnc2)cc1 | Active | inactive | 
Cc1cc(Cn2cnc3c2C[C@@H](C(=O)O)N(C(=O)C(c2ccccc2)c2ccccc2)C3)ccc1N(C)C |  |  | inhibition [7]: Active
CCCCOC(=O)NS(=O)(=O)c1ccc(CC(C)C)cc1-c1ccc(Cn2c(CC)nc3c(C)cc(C)nc32)cc1 |  |  | pIC50 [8]: 8.68; pIC50 [6]: 9.15
CCCCOC(=O)NS(=O)(=O)c1ccc(CC(C)C)cc1-c1ccc(Cn2ccnc2)cc1 | Active | inactive | 
